ChEMBL document CHEMBL4330056, “Synthesis and Cytotoxic and Antiviral Profiling of Pyrrolo- and Furo-Fused 7-Deazapurine Ribonucleosides” (J Med Chem, 2018)
Calls of active or inactive are those of the source. The calls are words filed in the database; no cut-off is given here.

What was measured:
Adenosine kinase [1] = biological target: T1, Adenosine kinase (Homo sapiens, UniProt P55263); assay: Drug metabolism in human HCT116 cells assessed as ADK-mediated compound phosphorylation level per 5x10^5 cells at 10 umol/L after 3 hrs by UPLC-MS/MS analysis; type: ADME, cell-based; conditions: 10 µM
T1 sequence (P55263 whole entry): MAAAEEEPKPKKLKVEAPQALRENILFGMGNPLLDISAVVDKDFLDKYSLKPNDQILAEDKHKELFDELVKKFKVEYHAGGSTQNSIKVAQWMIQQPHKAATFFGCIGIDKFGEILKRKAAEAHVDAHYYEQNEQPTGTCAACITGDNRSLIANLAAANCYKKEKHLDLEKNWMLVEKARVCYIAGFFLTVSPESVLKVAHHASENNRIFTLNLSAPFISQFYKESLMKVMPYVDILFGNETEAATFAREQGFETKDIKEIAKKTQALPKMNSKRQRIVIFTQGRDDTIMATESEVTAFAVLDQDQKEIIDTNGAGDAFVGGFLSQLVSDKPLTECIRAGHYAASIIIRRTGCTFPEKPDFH
Method in brief: (§1)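 BJ (normal) and HCT116 (malignant) cells exposed to nucleoside at 1 or 10 μmol/L for 1 or 3 h. Intracellular nucleoside and its monophosphate quantified against synthetic monophosphate standards. Values given as pmol per 5 × 10^5 cells.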

Adenosine kinase [2] = biological target: T1, Adenosine kinase; assay: Drug metabolism in human HCT116 cells assessed as ADK-mediated compound phosphorylation level per 5x10^5 cells at 10 umol/L after 1 hr by UPLC-MS/MS analysis; type: ADME, cell-based; conditions: 10 µM; method in brief: as §1
Adenosine kinase [3] = biological target: T1, Adenosine kinase; assay: Drug metabolism in human BJ cells assessed as ADK-mediated compound phosphorylation level per 5x10^5 cells at 1 umol/L after 3 hrs by UPLC-MS/MS analysis; type: ADME, cell-based; conditions: 1 µM; method in brief: as §1
Adenosine kinase [4] = biological target: T1, Adenosine kinase; assay: Drug metabolism in human HCT116 cells assessed as ADK-mediated compound phosphorylation level per 5x10^5 cells at 1 umol/L after 1 hr by UPLC-MS/MS analysis; type: ADME, cell-based; conditions: 1 µM; method in brief: as §1
Adenosine kinase [5] = biological target: T1, Adenosine kinase; assay: Drug metabolism in human HCT116 cells assessed as ADK-mediated compound phosphorylation level per 5x10^5 cells at 1 umol/L after 3 hrs by UPLC-MS/MS analysis; type: ADME, cell-based; conditions: 1 µM; method in brief: as §1
Adenosine kinase [6] = biological target: T1, Adenosine kinase; assay: Drug metabolism in human BJ cells assessed as ADK-mediated compound phosphorylation level per 5x10^5 cells at 10 umol/L after 1 hr by UPLC-MS/MS analysis; type: ADME, cell-based; conditions: 10 µM; method in brief: as §1
Adenosine kinase [7] = biological target: T1, Adenosine kinase; assay: Drug metabolism in human BJ cells assessed as ADK-mediated compound phosphorylation level per 5x10^5 cells at 1 umol/L after 1 hr by UPLC-MS/MS analysis; type: ADME, cell-based; conditions: 1 µM; method in brief: as §1
Adenosine kinase [8] = biological target: T1, Adenosine kinase; assay: Drug metabolism in human BJ cells assessed as ADK-mediated compound phosphorylation level per 5x10^5 cells at 10 umol/L after 3 hrs by UPLC-MS/MS analysis; type: ADME, cell-based; conditions: 10 µM; method in brief: as §1
DNA = assay: Induction of DNA damage in human U2OS cells transfected with 53BP1-GFP fusion gene assessed as increase in number of foci per nucleus measured at 1 hr intervals for 11 hrs by fluorescence-based assay; type: functional, cell-based
Method in brief: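 U2OS osteosarcoma reporter line stably expressing 53BP1-GFP treated up to 11 h, with etoposide as the double-strand-break reference. 53BP1 foci in nuclei imaged by confocal microscopy (40× objective).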

Compound	Drug metabolism (Adenosine kinase [1]) [pmol]	Drug metabolism (Adenosine kinase [2]) [pmol]	Drug metabolism (Adenosine kinase [3]) [pmol]	Drug metabolism (Adenosine kinase [4]) [pmol]	Drug metabolism (Adenosine kinase [5]) [pmol]	Drug metabolism (Adenosine kinase [6]) [pmol]	Drug metabolism (Adenosine kinase [7]) [pmol]	Drug metabolism (Adenosine kinase [8]) [pmol]	Activity (DNA)
Cc1ncnc2c1c1c(ccn1C)n2[C@@H]1O[C@H](COP(=O)([O-])O)[C@@H](O)[C@H]1O.[Na+]	12049.83	8868.83	332.63	466.96	1079.19	1531.57	220.92	5041.67	
Cc1ncnc2c1c1occc1n2[C@@H]1O[C@H](COP(=O)([O-])O)[C@@H](O)[C@H]1O.[Na+]	12533.33	9531.67	241.05	511.81	1167.4	4488.64	223.51	4920.41	
COc1cc([C@@H]2c3cc4c(cc3[C@@H](O[C@@H]3O[C@@H]5CO[C@@H](C)O[C@H]5[C@H](O)[C@H]3O)[C@H]3COC(=O)[C@H]23)OCO4)cc(OC)c1O									Active
